Source: ChEMBL document CHEMBL1125367 (J Med Chem, 1992)

Experiments:
[1] = target: D(2) dopamine receptor (Rattus norvegicus) (UniProt P61169); test: The percentage inhibition of adenylate cyclase activity of compound was measured on dopamine receptor D2 of Rat Striatum at 1 micro M; conditions: values are per cent of control
How it was run: (§1)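 D-2 inhibition of basal adenylate cyclase in rat striatal synaptic membranes, 20-30 μg protein. Medium: Tris-HCl pH 7.4, 100 mM NaCl, 0.5 mM ATP, 50 μM GTP, IBMX, [α-32P]ATP, with 0.1 μM SCH 23390 present to block D-1. Incubation 20 min at 25 °C, followed by double-column cAMP isolation. Activity is given as % of basal, quadruplicates, three experiments.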

[2] = target: D(1A) dopamine receptor (Rattus norvegicus) (UniProt P18901); test: Percent stimulation of adenylate cyclase activity at dopamine receptor D1 of Rat Striatum at 1 uM; assay type: functional; conditions: values are per cent of control
D(1A) dopamine receptor (Rattus norvegicus), sequence (P18901 whole entry): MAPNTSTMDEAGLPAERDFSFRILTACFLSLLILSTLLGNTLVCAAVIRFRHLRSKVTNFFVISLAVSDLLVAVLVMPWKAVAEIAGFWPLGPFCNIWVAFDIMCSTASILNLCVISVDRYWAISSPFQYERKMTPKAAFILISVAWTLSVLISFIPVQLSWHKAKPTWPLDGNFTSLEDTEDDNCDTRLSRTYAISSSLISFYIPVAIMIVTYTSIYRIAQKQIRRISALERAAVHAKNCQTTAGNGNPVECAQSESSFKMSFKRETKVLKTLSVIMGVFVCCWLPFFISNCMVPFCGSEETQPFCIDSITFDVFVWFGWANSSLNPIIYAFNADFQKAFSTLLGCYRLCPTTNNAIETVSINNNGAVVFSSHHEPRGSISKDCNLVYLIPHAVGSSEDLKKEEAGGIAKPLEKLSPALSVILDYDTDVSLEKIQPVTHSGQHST

[3] = target: T1, D(1A) dopamine receptor (Rattus norvegicus, UniProt P18901); test: (§2) Inhibitory activity against [3H]-SCH- 23390 in Rat Striatal membrane; assay type: cell membranes
T1 sequence (P18901 whole entry): as above

[4] = target: D(1A) dopamine receptor (Rattus norvegicus) (UniProt P18901); test: Selectivity index of D1 receptor to that of D2 receptor was determined
How it was run: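 Index equals IC50 at D-1 ([3H]SCH 23390 binding) divided by IC50 at D-2 ([3H]spiperone binding), both measured in rat striatal membrane competition assays.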

[5] = target: D(1A) dopamine receptor (Rattus norvegicus) (UniProt P18901); test: The percentage stimulation of adenylate cyclase activity of compound was measured on dopamine receptor D1 of Rat Striatum at 0.1uM; assay type: functional
[6] = target: D(2) dopamine receptor (Rattus norvegicus) (UniProt P61169); test: The percentage inhibition of adenylate cyclase activity of compound was measured on dopamine receptor D2 of Rat Striatum at 0.01 micro M; conditions: values are per cent of control; how it was run: as §1
[7] = target: D(1A) dopamine receptor (Rattus norvegicus) (UniProt P18901); test: The percentage stimulation of adenylate cyclase activity of compound was measured on dopamine receptor D1 of Rat Striatum at 10 uM; assay type: functional; conditions: values are per cent of control
[8] = target: D(2) dopamine receptor (Rattus norvegicus) (UniProt P61169); test: The percentage inhibition of adenylate cyclase activity of compound was measured on dopamine receptor D2 of Rat Striatum at 0.1 micro M; conditions: values are per cent of control; how it was run: as §1
[9] = target: D(2) dopamine receptor (Rattus norvegicus, UniProt P61169); test: Inhibitory activity against [3H]spiperone in Rat Striatal membrane; assay type: cell membranes
D(2) dopamine receptor, sequence (P61169 whole entry): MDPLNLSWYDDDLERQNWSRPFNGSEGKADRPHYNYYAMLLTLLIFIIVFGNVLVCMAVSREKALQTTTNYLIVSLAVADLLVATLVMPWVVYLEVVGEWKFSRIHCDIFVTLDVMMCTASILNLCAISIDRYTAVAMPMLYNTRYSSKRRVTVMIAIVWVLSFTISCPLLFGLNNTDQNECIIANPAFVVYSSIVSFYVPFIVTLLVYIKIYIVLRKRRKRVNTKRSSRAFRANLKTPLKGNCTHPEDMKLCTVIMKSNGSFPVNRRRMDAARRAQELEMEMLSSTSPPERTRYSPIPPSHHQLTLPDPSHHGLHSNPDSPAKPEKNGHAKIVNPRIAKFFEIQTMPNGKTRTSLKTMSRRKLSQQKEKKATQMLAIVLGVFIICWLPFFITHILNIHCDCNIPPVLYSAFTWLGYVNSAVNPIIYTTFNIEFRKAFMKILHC

[10] = target: D(1A) dopamine receptor (Rattus norvegicus) (UniProt P18901); test: The percentage stimulation of adenylate cyclase activity of compound was measured on dopamine receptor D1 of Rat Striatum at 0.01 uM; assay type: functional
[11] = target: D(2) dopamine receptor (Rattus norvegicus) (UniProt P61169); test: The percentage inhibition of adenylate cyclase activity of compound was measured on dopamine receptor D2 of Rat Striatum at 10 micro M; conditions: values are per cent of control; how it was run: as §1
[12] = target: D(1A) dopamine receptor (Rattus norvegicus) (UniProt P18901); test: The percentage stimulation of adenylate cyclase activity of compound was measured on dopamine receptor D1 of Rat Striatum at 0.1 uM; assay type: functional
[13] = target: T1, D(1A) dopamine receptor; test: as §2; assay type: cell membranes; remark: listed apart in the source
How it was run: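 Competition binding on rat striatal membranes. The D-1 site was labelled with [3H]SCH 23390 and the D-2 site with [3H]spiperone. IC50 is the concentration giving half-maximal inhibition of binding, reported as mean ± SEM.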

D(2) dopamine receptor (Rattus norvegicus), sequence (P61169 whole entry): as above

Compound: Br.CCCN(CCCc1ccc(O)cc1)CCc1ccc(Cl)c(O)c1
- residual activity [1]: 82%
- residual activity [2]: 100%
- IC50 [3]: 16.9 µM
- Ratio [4]: 19.9
- stimulation [5]: 101%
- residual activity [6]: 96.4%
- residual activity [7]: 110%
- residual activity [8]: 86%
- IC50 [9]: 0.85 µM

Compound: CCCN(CCc1ccccc1)CCc1ccc(Cl)c(O)c1
- residual activity [1]: 78%
- stimulation [10]: 104%
- residual activity [2]: 118%
- IC50 [3]: 24.4 µM
- Ratio [4]: 17.6
- residual activity [6]: 93%
- residual activity [11]: 76%
- stimulation [12]: 113%
- residual activity [7]: 128%
- residual activity [8]: 86%
- IC50 [9]: 1.39 µM

Compound: CCCN(CCc1ccccc1)CCc1cccc(O)c1
- residual activity [1]: 86%
- IC50 [3]: 92.8 µM
- Ratio [4]: 124
- residual activity [11]: 84%
- residual activity [8]: 95%
- IC50 [9]: 0.75 µM

Compound: CCCN(CCc1cccc(O)c1)CCc1ccc(Cl)c(O)c1
- residual activity [1]: 83%
- stimulation [10]: 103%
- residual activity [2]: 125%
- IC50 [3]: 11.2 µM
- Ratio [4]: 15.3
- residual activity [6]: 94%
- residual activity [11]: 81%
- stimulation [12]: 116%
- residual activity [7]: 128%
- residual activity [8]: 91%
- IC50 [9]: 0.73 µM

Compound: NCCc1ccc(O)c(O)c1
- residual activity [1]: 87%
- stimulation [10]: 104%
- residual activity [2]: 110%
- residual activity [6]: 95%
- residual activity [11]: 83%
- stimulation [12]: 113%
- residual activity [8]: 92%

Compound: Br.CCCN(CCC)CCc1ccc(Cl)c(O)c1
- residual activity [1]: 90%
- residual activity [2]: 105%
- IC50 [3]: 50.7 µM
- Ratio [4]: 3.93
- residual activity [6]: 96%
- residual activity [11]: 86%
- stimulation [12]: 101%
- residual activity [7]: 115%
- residual activity [8]: 88%
- IC50 [9]: 12.9 µM

Compound: Br.NCCc1ccc(Cl)c(O)c1
- residual activity [1]: 87%
- residual activity [2]: 95%
- IC50 [3]: 25.3 µM
- Ratio [4]: 0.96
- residual activity [6]: 101%
- residual activity [11]: 84%
- stimulation [12]: 98%
- residual activity [7]: 105%
- residual activity [8]: 90%
- IC50 [9]: 26.3 µM

Compound: CCCN(CCc1ccc(O)cc1)CCc1ccc(Cl)c(O)c1
- IC50 [13]: 18.1 µM
- residual activity [1]: 74%
- residual activity ([10]; values are per cent of control): 126%
- residual activity [2]: 136%
- Ratio [4]: 20.1
- residual activity [6]: 92%
- residual activity [11]: 74%
- residual activity ([12]; values are per cent of control): 130%
- residual activity [7]: 136%
- residual activity [8]: 81%
- IC50 [9]: 0.9 µM
